Measurements gathered from unrelated publications.
Lines come from different studies, so protocols differ.
Organism: Severe acute respiratory syndrome coronavirus 2
Mode: inhibitor

Cc1ccc(NC(=O)C2(c3ccc4c(c3)OC(F)(F)O4)CC2)nc1-c1cccc(C(=O)O)c1  IC50 (viral replication; Caco-2; replicon): 964 nM
COc1ncc(-c2cn([C@@H]3O[C@](F)(COC(=O)C(C)C)[C@@H](OC(=O)C(C)C)[C@H]3OC(=O)C(C)C)cn2)c(N)n1  IC50 (viral replication; A549-ACE2; 24 h): 41900 nM
CCOc1nc2cccc(C(=O)O)c2n1Cc1ccc(-c2ccccc2-c2nnn[nH]2)cc1  IC50 (viral replication; Caco-2; replicon): 714 nM
Cc1cn2nc([C@@H]3CCCCN3C(=O)c3cc(Cl)ccc3NS(C)(=O)=O)cc2nc1N1CC[C@H](N)C1  IC50 (viral entry; HeLa-ACE2; pseudovirus): 320 nM
COc1nc(N)ncc1-c1cn([C@@H]2O[C@](F)(CO)[C@@H](O)[C@H]2O)cn1  IC50 (viral replication; A549-ACE2; 24 h): > 100000 nM
CCC(CC)COC(=O)[C@H](C)N[P@](=O)(OC[C@H]1O[C@@](C#N)(c2ccc3c(N)ncnn23)[C@H](O)[C@@H]1O)Oc1ccccc1  IC50 (viral replication; A549-hACE2-TMPRSS2; 24 h): 100 nM
CC(C)C(=O)OC[C@@]1(F)O[C@@H](n2cnc(-c3c[nH]c(=O)[nH]c3=O)c2)[C@H](OC(=O)C(C)C)[C@@H]1OC(=O)C(C)C  IC50 (viral replication; A549-ACE2; 24 h): 49800 nM
O=C(Nc1ccc([N+](=O)[O-])cc1Cl)c1cc(Cl)ccc1O  IC50 (viral entry; HeLa-ACE2; pseudovirus): 1350 nM
O=c1[nH]c2ccccc2n1C1CCN(CCCC(c2ccc(F)cc2)c2ccc(F)cc2)CC1  IC50 (viral replication; Calu-3; replicon): 4910 nM
Cc1ccccc1-n1nnnc1Sc1ccc(C(=O)c2ccccc2)cc1[N+](=O)[O-]  IC50 (viral replication; A549-hACE2-TMPRSS2; 24 h): 25300 nM
